Screens (PubChem BioAssay)
In the library only some 1.8% were active in any assay of this set; here they are far more common.
B2AR ag = agonists of human beta-2 adrenergic receptor inducing internalization | P07550 | Am2.2-beta2AR cells, FAP receptor internalization, flow cytometry | response, % (concentration not given with the values) | hit rate 0.43% among 340,000;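 active means response above a set limit, near 3 SD of response in nonfluorescent compounds, cut at about 42% in these data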
CXCR6 inh = CXCR6 (human) receptor inhibition; O00574; CHO-K1 PathHunter CXCR6 beta-arrestin, luminescence; inhibition, % at 20 µM; hit rate 0.36% among 360,000; in the data active means inhibition above about 34%, passing the limit was not always enough;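 further: antagonist mode with CXCL16 agonist at 10 nM final; 0% = 10 nM CXCL16 with DMSO and 100% = unstimulated wells without agonist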
Target sequence (O00574 whole entry, looked up): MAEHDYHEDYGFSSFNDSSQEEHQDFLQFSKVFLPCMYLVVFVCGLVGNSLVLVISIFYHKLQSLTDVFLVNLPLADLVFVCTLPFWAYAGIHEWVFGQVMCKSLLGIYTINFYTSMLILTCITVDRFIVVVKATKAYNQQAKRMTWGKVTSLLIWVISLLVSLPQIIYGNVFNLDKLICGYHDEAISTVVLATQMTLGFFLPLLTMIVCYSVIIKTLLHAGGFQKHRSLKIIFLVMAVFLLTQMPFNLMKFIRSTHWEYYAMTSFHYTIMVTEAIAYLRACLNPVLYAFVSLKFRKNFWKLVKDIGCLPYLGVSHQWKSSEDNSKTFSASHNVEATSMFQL
EBI2 block = blocks human EBI2 receptor beta-arrestin signaling. P32249. EBI2 beta-arrestin recruitment, luminescence, 7a,25-OHC stimulated. inhibition, % at 5 µM. hit rate 0.81% among 360,000; in the data active means inhibition above about 38%;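 further: enzyme fragment complementation signal reports receptor beta-arrestin coupling in cells; 0% = agonist plus DMSO wells and 100% = wells without agonist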
APJ antagonist = blocks the human apelin receptor APJ | P35414 | CHO-K1 APJ beta-arrestin complementation, luminescence | inhibition, % at 20 µM | hit rate 0.32% among 330,000 | AID 2521;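 active means inhibition above about 40% at 20 µM, limit read from the data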;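 further: cells challenged with 10 nM apelin-13 agonist together with compound; plate controls were apelin-13 plus DMSO wells for no effect and DMSO wells lacking apelin-13 for full effect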
APJ agonist = APJ receptor agonism | activation, % at 20 µM | hit rate 0.11% among 330,000 | P35414 | CHO-K1 APJ PathHunter beta-arrestin, luminescence; 0% DMSO wells, 100% apelin;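 active means activation more than six SD over the plate average, tested at 20 µM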;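 further: 0% = DMSO alone and 100% = apelin-13 at 10 nM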
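Assay system: engineered CHO-K1 APJ arrestin reporter cells; Amount: 1000 CHO-K1 reporter cells seeded per well; Dosing: one dose, 20 µM compound, 1% DMSO; Times: compound stimulation 90 min at 25 °C, detection 60 min; Measured by: luminescent beta-gal fragment complementation, chemiluminescent substrate; Read-out: APJ–arrestin association signal; Controls: DMSO vs Apelin-13 10 nM.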
CCR6 antagonist = antagonists of human CCR6 receptor | CHO-K1 CCR6 PathHunter beta-arrestin, luminescence, CCL20-stimulated | P51684 | AID 493098 | inhibition, % at 20 µM | hit rate 0.49% among 340,000;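 active means compounds whose inhibition of the agonist-driven luminescence signal at 20 µM reaches about 50%, limit read from the data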;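 further: cells stimulated with CCL20 at 14 nM final; plate controls were DMSO with CCL20 for no effect and DMSO without agonist for full effect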
Target sequence (P51684 whole entry, looked up): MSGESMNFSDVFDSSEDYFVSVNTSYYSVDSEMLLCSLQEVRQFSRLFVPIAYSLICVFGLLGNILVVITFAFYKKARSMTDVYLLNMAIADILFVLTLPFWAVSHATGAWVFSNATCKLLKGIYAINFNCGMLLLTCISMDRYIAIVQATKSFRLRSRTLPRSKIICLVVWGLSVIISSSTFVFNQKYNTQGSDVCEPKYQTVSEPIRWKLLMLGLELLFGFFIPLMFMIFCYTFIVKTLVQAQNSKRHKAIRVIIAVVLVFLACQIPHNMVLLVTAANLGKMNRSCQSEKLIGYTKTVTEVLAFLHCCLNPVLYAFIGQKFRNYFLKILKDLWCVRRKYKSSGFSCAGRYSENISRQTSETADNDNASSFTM
EBI2 conf = EBI2 (human) antagonism, single concentration confirmation; shares compounds with EBI2 block; EBI2 beta-arrestin luminescence, 7a,25-OHC antagonism; inhibition, % at 5 µM; hit rate 29% among 2,400; AID 651997;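 active means inhibition of at least 50%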
EBI2 agonist = counter-screen for EBI2 antagonists: EBI2 agonist activity; shares compounds with EBI2 block; EBI2-expressing cells, agonist mode, luminescence, 60 min; 0% vehicle, 100% 7α,25-dihydroxycholesterol control; activation, % at 5 µM; 2,400 tested, under 10 active;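 active means activation of at least 50%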
bGal cs = beta-galactosidase inhibition counter-screen | shares compounds with EBI2 block | purified beta-galactosidase, luminescent Galacton Star, 15 min | inhibition, % at 5 µM | hit rate 1% among 2,400;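 active means replicate-average signal at least 3 plate SD below neutral wells, shown as high inhibition, flagging enzyme-inhibiting false positives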;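 further: 0% = DMSO wells with enzyme and 100% = wells lacking enzyme; higher means stronger loss of beta-gal luminescence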
Starred values were filed as active, the others as inactive; . = not tested or not shown; ! = not confirmed by another sample.

SMILES | B2AR ag | CXCR6 inh | EBI2 block | APJ antagonist | APJ agonist | CCR6 antagonist | EBI2 conf | EBI2 agonist | bGal cs
Cc1cccc(C)c1NC(=O)C1CCCN1C(=O)Nc1cccc(F)c1 (centres undefined) | 5 | 2 | 1 | 32 | -4 | -3 | . | . | .
CCCN1CCC(=O)N(CCOc2ccccc2)CC1 | -3 | -15 | 29 | 5 | 1 | 4 | . | . | .
COc1ccc2nc(SCC(=O)N3CC(=O)Nc4ccccc43)c(C#N)cc2c1 | 12 | -2 | 57* | -7 | 2 | 9 | 35 | -1 | 6
CCCCNc1c(-c2ccc(-c3ccc(C(C)=O)cc3)c(OC)c2)nc2cc(C)ccn12 | 13 | 14 | 67* | -4 | 2 | 18 | 52* | 1 | 6
CCOC(=O)C1CCCN(C(=O)/C=C/c2ccccc2)CC1 (centres undefined) | . | -6 | 42 | . | . | . | . | . | .
Cc1ccc(S(=O)(=O)N2CCN(C(=O)c3cc(=O)c4ccccc4o3)CC2)cc1 | 0 | 0 | 46* | 14 | -2 | 11 | 39 | 1 | 9
COc1ccc(-n2cnc(=S)[nH]c2=S)cc1 | -2 | 7 | 8 | . | . | 19 | . | . | .
O=C(/C=C/c1ccc(Cl)cc1)N1CCOCC1 | 12 | 3 | 50* | 8 | -5 | 15 | 30 | -1 | -10
COc1ccc(CCN2C(=O)C(Oc3ccccc3C)C2c2ccc3c(c2)OCO3)cc1 (centres undefined) | 8 | 6 | 55* | -21 | -2 | 17 | 24 | 2 | 3
Cc1ccc(S(=O)(=O)N2CCN(C(=O)Cc3c(F)cccc3Cl)CC2)cc1 | 1 | 0 | -2 | -3 | -4 | 12 | . | . | .
COC(=O)c1ccc(OC)c(CSc2nnc(COc3ccc(OC)cc3)o2)c1 | -7 | 4 | 49* | 3 | -1 | 21 | 45 | 0 | -1
Cc1cc(C)n2nc(SCC(=O)N3CCC(C(=O)O)CC3)nc2n1 | 3 | -3 | -4 | 5 | -2 | -3 | . | . | .
O=C(COc1ccc2cc(Br)ccc2c1)N1CCCC1 | -1 | 0 | 69* | 6 | 4 | 3 | 44 | 2 | 8
Cc1ccc(NS(=O)(=O)c2ccc(NC(=O)CN(c3cc([N+](=O)[O-])ccc3C)S(C)(=O)=O)cc2)c(C)c1 | 16 | 5 | 75* | -11 | 2 | 18 | 22 | -2 | -2
COC(=O)c1ccc(C2C(Oc3ccc(OC)cc3)C(=O)N2CCc2ccc(F)cc2)cc1 (centres undefined) | 5 | -1 | 42* | 17 | -2 | -10 | 16 | -1 | -10
COc1cc(/C=C(\NC(=O)c2cc(OC)c(OC)c(OC)c2)C(=O)NC(C(=O)O)c2ccccc2)cc(OC)c1OC (centres undefined) | 7 | -2 | 3 | 1 | 2 | -2 | . | . | .
O=Cc1ccc(OCc2nnc(-c3ccccc3Br)o2)cc1 | 21 | -12 | -1 | 7 | 1 | 23 | . | . | .
COc1ccccc1-c1ccc(Nc2ccc(C(=O)N3CCOCC3)cc2)nn1 | -2 | -8 | -19 | -1 | 3 | 5 | . | . | .
O=C(CSc1n[nH]c(=O)n1Cc1ccccc1)Nc1ccc(F)c(F)c1F | -3 | 9 | 1 | 18 | -4 | 19 | . | . | .
COC(=O)C1(O)CC(C(C)C)=NN1C(=O)c1ccccc1 (centres undefined) | 1 | 3 | 0 | 4 | -4 | -4 | . | . | .
CCNc1nc(-c2sc(NC(=O)C(C)(C)C)nc2C)c(-n2cc(-c3ccccc3)nn2)s1 | . | -6 | -44 | . | . | . | . | . | .
N#Cc1cccc(-c2csc(C(O)c3ccco3)n2)c1 (centres undefined) | . | 1 | 2 | . | . | . | . | . | .
O=C(C=Cc1ccccn1)c1ccccc1 | 21 | 21 | -12 | . | . | 39 | . | . | .
CC(=O)NC(=S)Nc1sc2c(c1C(N)=O)CCC(C)C2 (centres undefined) | -11 | 39* | 37* | 28 | -7 | 39 | 21 | 0 | 9
COc1ccc(C(O)c2nc(-c3ccc(F)c(Cl)c3)cs2)cc1 (centres undefined) | . | -4 | 10 | . | . | . | . | . | .
SMILES | B2AR ag | CXCR6 inh | EBI2 block | APJ antagonist | APJ agonist | CCR6 antagonist | EBI2 conf | EBI2 agonist | bGal cs
COc1ccc(OCc2nnc(SCC(=O)N3C(C)CCCC3C)o2)cc1 (centres undefined) | -10 | -5 | 46* | 3 | -4 | 21 | 24 | 1 | 7
c1ccc(-c2nc3ccccc3[nH]2)cc1 | -25 | -2 | -6 | -13 | 0 | 10 | . | . | .
COc1ccc(COC(=O)C2CCN(C(=O)c3ccc(Cl)cc3)CC2)cc1F | 1 | 4 | 49* | 11 | -5 | 27 | 49 | 0 | 0
COC(=O)[C@@H](Cc1c[nH]c2ccccc12)NC(=O)CNC(=O)c1ccccc1OC | 8 | 3 | 9 | 5 | -1 | 3 | . | . | .
COc1ccccc1N1CCN(C(=O)c2cc(-c3ccc4c(c3)OCO4)on2)CC1 | 1 | -2 | 67* | -29 | -4 | -5 | 46 | 1 | 3
COc1ccc(/C=N/N2CCN(Cc3ccc(C)cc3)CC2)cc1Br | -4 | -4 | -6 | -2 | 3 | -9 | . | . | .
COc1ccc(Cl)cc1S(=O)(=O)NC(C)C(=O)NCc1ccncc1 (centres undefined) | 3 | 1 | -3 | 1 | -1 | -10 | . | . | .
N#Cc1nc(COc2ccccc2)oc1N1CCC(Cc2ccccc2)CC1 | 10 | 12 | 70* | -2 | -4 | 13 | 20 | -1 | -4
O=C(CSc1nnc(COc2ccc(F)cc2)o1)N1c2ccccc2CCc2ccccc21 | 3 | 16 | 51* | 6 | 1 | 15 | 24 | 0 | 7
CCCCNc1c(-c2ccc(SC3CCCCC3)c(OC)c2)nc2ccc(C)cn12 | 21 | -1 | 52* | 6 | -1 | 14 | 55*! | 3 | 3
CC1=C(C(=O)N(C)C)CC(CC(=O)NCc2cccs2)C(=O)N1CCCN1CCCC1=O (centres undefined) | . | -4 | 2 | . | . | . | . | . | .
CSc1cccc(NC(=O)/C=C/c2ccccc2)c1 | 2 | -2 | 32 | 1 | -2 | 11 | . | . | .
CCCCOC(=O)c1ccc(NC(=O)CSC2=Nc3ccccc3C3CC=NN23)cc1 (centres undefined) | 1 | 12 | 59* | -5 | -2 | 15 | 16 | 0 | 9
COc1ccc2c(c1)c(=O)oc1c(C)c(OCc3ccc(C(=O)O)cc3)ccc12 | 10 | -2 | 6 | . | . | 16 | . | . | .
CCCC(=O)c1ccc(N2CCN(C(=O)c3ccccc3)CC2)c(F)c1 | -12 | -12 | -1 | -1 | -4 | 8 | . | . | .
